The list is not random: actives were taken first. Their share in the collection is about 4.8%.
HSF-1 act: increases HSF-1 driven luciferase reporter signal; NIH3T3-HGL HSF-1 luciferase reporter, MG132, 8 h; 100% = twice DMSO control signal; activation, % at 9 µM; 300,000 compounds, 1.7% hits; AID 504408;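 active = mean replicate activation of at least 50% with a set share of replicates each reaching 50%; inconclusive = only one of those two conditions met; inactive = mean below 50% and too few replicates reaching it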;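 note: 0% = median of the neutral control wells and 100% = twice that signal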
GPR7 antagonist: antagonists of human GPR7 (neuropeptides B/W receptor 1). P48145. GPR7-expressing cells, fluorescence antagonist assay. inhibition, % at 4.4 µM. 290,000 compounds, 1.1% hits. AID 1861; in the data active = inhibition above about 16%, passing the limit was not always enough;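 note: cells stimulated with the agonist NPW; 0% = agonist with vehicle and 100% = vehicle without agonist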
Target sequence (P48145 whole entry, looked up): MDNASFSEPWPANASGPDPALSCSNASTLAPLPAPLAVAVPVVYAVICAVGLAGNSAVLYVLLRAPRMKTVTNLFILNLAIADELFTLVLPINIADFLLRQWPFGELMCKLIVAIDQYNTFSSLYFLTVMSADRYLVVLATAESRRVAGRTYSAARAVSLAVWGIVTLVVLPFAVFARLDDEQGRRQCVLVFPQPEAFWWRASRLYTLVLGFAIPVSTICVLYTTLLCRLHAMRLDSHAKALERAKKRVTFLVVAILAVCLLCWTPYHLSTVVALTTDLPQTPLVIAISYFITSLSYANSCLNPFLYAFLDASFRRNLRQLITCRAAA
Jurkat NFkB inh: inhibitors of the PMA/ionomycin-induced NF-kB reporter in Jurkat cells; 330,000 compounds, 0.53% hits; PMA/ionomycin-induced NF-kB luciferase reporter, luminescence; inhibition, % at 4 µM; AID 435003; in the data active = inhibition above about 50%
697 NFkB inh: inhibitors of the PMA/ionomycin-induced NF-kB reporter in 697 B cells | 697 B-cell NF-kB luciferase reporter, 16 h | AID 435022 | inhibition, % at 4 µM | 330,000 compounds, 0.33% hits; in the data active = inhibition above about 35%
T cruzi inh: T. cruzi replication inhibition. inhibition, % (no concentration beside the values). T. cruzi beta-gal in NIH3T3, luminescence, 90 h. AID 1885. 300,000 compounds, 1.4% hits;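 active = mean inhibition across valid replicates above about 55%, limit read from the data; inconclusive = mean below that limit but half or more replicates reach it; inactive = mean below it, under half of replicates reach it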;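 note: signal also drops with host cell toxicity which is not excluded here; 0% = plate median of DMSO wells and 100% = zero luminescence signal; higher percent means less beta-gal luminescence so fewer parasites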
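Incubation – ≥90 h infection period, 3 h prior cell attachment · System – NIH/3T3 fibroblasts plus reporter T. cruzi · Doses – compound pinned at 50 nL/well, DMSO · Read-out basis – percent inhibition of parasite-derived β-gal signal · Signal – luminescent β-galactosidase signal after 60 min lysis · Also added – 5000 T. cruzi trypomastigotes/well · Medium – Low-serum DMEM with 2% FBS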
HSF1 inh: HSF1 inhibition | NIH3T3-HGL HSE-luciferase, MG132-induced, luminescence 8 h; hits give low values | activity change, negative = inhibition, % at 7.5 µM (by protocol) | 300,000 compounds, 0.77% hits | AID 2098;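 active = more than half of replicate wells show activity change below -50%, luminescence cut by over half; inconclusive = some wells, but at most half, below -50%; inactive = no replicate well below -50%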;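 note: luciferase reports HSF-1 transcriptional activity via heat shock element; 0% = median of DMSO wells and -100% = zero luminescence signal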
Jurkat NFkB conf: lowers PMA/ionomycin-induced NF-kB signal in Jurkat cells; shares compounds with Jurkat NFkB inh; Jurkat NF-kB luciferase, 16 h; inhibition, % at 4 µM; 2,700 compounds, 27% hits;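 active = inhibition reaching about 45% at 4 µM in either replicate, limit read from the data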;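 note: plate controls were PMA/ionomycin stimulated DMSO wells for no effect and unstimulated DMSO wells for full effect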
* = called active by the depositor; ? = inconclusive; . = no result shown.

SMILES | HSF-1 act | GPR7 antagonist | Jurkat NFkB inh | 697 NFkB inh | T cruzi inh | HSF1 inh | Jurkat NFkB conf
O=C1CCc2cc(S(=O)(=O)Nc3ccccc3)cc3c2N1CC3 | 20 | . | -9 | -4 | -1 | 1 | .
CCOC(=O)N1CCC(NC(=O)c2ccc3c(c2)N(C)C(=O)/C(=C/c2cccc(OC)c2)S3)CC1 | 37 | 14 | 53* | -11 | 15 | 18 | 7
O=C(c1ccccc1)N1CCN(c2ncccn2)CC1 | 22 | -9 | -4 | 2 | 5 | 0 | .
O=C(NC(=S)Nc1ccccn1)c1ccccc1 | 1 | 4 | -150 | -156 | -6 | 3 | 26
O=C1/C(=C\c2cccs2)Sc2ccc3ccccc3c21 | 29 | 2 | -157 | -155 | 20 | 2 | -91
O=C(CSc1ccccc1F)Nc1ccc(N2CCOCC2)cc1 | . | . | -25 | 9 | . | . | .
Oc1ccc(C2=NNC(=NCc3ccc4c(c3)OCO4)SC2)c(O)c1 | 11 | 11 | 52* | -51 | 1 | 3 | 16
Cc1cccc(N2CCN(C(=O)COc3cc4oc(=O)cc(C)c4cc3Cl)CC2)c1C | -8 | 1 | 54* | -26 | 11 | -3 | 8
COc1ccc(NS(=O)(=O)c2ccc(O)c(NC(=O)c3cc4c(C)nn(-c5ccc(F)cc5)c4s3)c2)cc1 | 34 | -4 | -1 | -8 | -6 | 9 | .
Cn1cccc1/C=C1\SC(=Nc2ccc(O)cc2)NC1=O | -34 | 21* | 56* | -52 | 23 | -25 | 8
CSc1ccccc1C(=O)N1CCc2ccccc2C1 | 5 | -8 | -28 | -3 | -4 | 1 | .
CCOc1ccc(NC2c3ccccc3C(=O)N2Cc2ccc3c(c2)OCO3)cc1 (stereo not given) | 24 | -5 | 4 | -48 | 11 | 5 | .
CC1CCN(c2ccc(C(=O)O)cc2NS(=O)(=O)c2ccc(Br)cc2)CC1 | 0 | -3 | -5 | 6 | -4 | 16 | .
CCOC(=O)CC1CCCCN1C(=O)c1cc(COc2cccc3cnccc23)on1 (stereo not given) | -10 | 21 | 50* | -35 | -25 | -2 | 72*
CCCCn1nc(C(=O)N(C)CC(=O)Nc2ccc(F)c(F)c2F)ccc1=O | . | . | -2 | 5 | . | . | .
CSc1ccc(/C=N/Nc2nc(C)cc(=O)[nH]2)cc1 | 4 | -6 | -18 | 21 | -7 | 4 | .
Cc1ccc(-c2nc3sc4c(c3c(=O)n2N)CCCC4)cc1 | 27 | -5 | -188 | -192 | 12 | 11 | -122
Cc1nn(-c2nc3ccccc3s2)c(N)c1-c1ccccc1 | 48 | -3 | -165 | -232 | 23 | 29 | -118
NC(N)=NN=C1CCCCCCCCCCC1 | -2 | -10 | 69* | -44 | 31 | -5 | 24
Cc1ccc(-n2ncc3c(N4CCN(c5ccccc5)CC4)ncnc32)c(C)c1 | -29 | -7 | 60* | -39 | 19 | -23 | 39
CSCCOC(=O)c1[nH]c2c(c1C)C(=O)CC(c1ccco1)C2 (stereo not given) | -25 | 10 | 58* | -3 | -6 | -24 | 2
C/C(=N\N1CCN(C2c3ccccc3-c3ccccc32)CC1)c1cccnc1 | -10 | -10 | 1 | -17 | 6 | -9 | .
CC1CCCCN1C(=O)NC1CC(=O)N(c2ccc3c(c2)OCCO3)C1 (stereo not given) | -1 | . | -10 | 2 | -12 | -3 | .
Cc1cc(C)nc(S/C=C/C(=O)c2ccc(F)cc2)n1 | 24 | -2 | 70* | -155 | -20 | 13 | -1
CCOC(=O)c1[nH]c(C)c(C(=O)OCC(=O)NC(C)c2ccc(F)cc2)c1C (stereo not given) | . | . | 60* | -69 | . | . | 51*
SMILES | HSF-1 act | GPR7 antagonist | Jurkat NFkB inh | 697 NFkB inh | T cruzi inh | HSF1 inh | Jurkat NFkB conf
COC(=O)/C(=C\Nc1ccc(Cl)cc1Cl)NC(=O)c1ccc(OC)cc1 | -23 | 2 | 66* | -2 | 26 | -3 | -1
Cc1cc(-c2csc(Nc3ccccn3)n2)ccc1F | 80* | -10 | -158 | -237 | 34 | 31 | -81
CC(/C=N/NC(=O)c1cc(-c2ccc(Cl)cc2)nc2ccccc12)=C\c1ccco1 | -6 | -9 | -10 | -12 | 26 | -10 | .
C=CCCC(=O)Nc1nc(C)c(-c2csc(Nc3ccccc3OC)n2)s1 | -52 | 7 | 53* | -37 | -4 | -39 | 16
C(=N\Nc1nc2ccccc2[nH]1)/c1ccc2ncccc2c1 | 41 | -10 | -19 | -132 | 35 | 15 | .
COCCNC(=S)N(C)C1(c2ccccc2Cl)CCCCC1=O (stereo not given) | -9 | 7 | -1 | -13 | -9 | 5 | .
CSc1ccccc1OCc1cc(C(=O)NCc2csc(C(C)C)n2)no1 | 1 | 0 | 10 | -12 | 14 | 8 | .
CCN(c1ccccc1)P(=O)(Nc1ccccc1)Nc1ccccc1 | -11 | -14 | -3 | 11 | 12 | -2 | .
O=C(CNC(=O)c1cccs1)OCC(=O)c1ccccc1 | -11 | 5 | 4 | 2 | -18 | -2 | .
C[C@@H](C(=O)N1CCN(C(=O)OC(C)(C)C)CC1)n1cc(-c2cn([C@@H](C)C(=O)N3CCN(C(=O)OC(C)(C)C)CC3)nn2)nn1 | -12 | . | 32 | 21 | 1 | 6 | .
CCCC1=C(C(=O)OCC)C(/C=C/c2ccccc2)n2ncnc2N1 (stereo not given) | 33 | 6 | 53* | -62 | -9 | 15 | 1
CCOC(=O)c1ccc(Nc2ncccc2[N+](=O)[O-])cc1 | 19 | -4 | -105 | -102 | -5 | 26 | .
CCCCc1ccc(NC(=O)C(=O)NCCN2CCN(Cc3ccc([N+](=O)[O-])cc3)CC2)cc1 | 3 | -11 | 51* | 17 | 6 | -6 | 59*
COc1cc(NC(=O)c2csc(N)n2)cc(C(=O)Nc2cccc(C(F)(F)F)c2)c1 | -38 | . | 64* | -33 | 1 | -19 | -1
CCC(=O)N1CCC2(CC1)Oc1ccc(Cl)cc1C(=O)C21CC(c2ccc(Cl)cc2)=NO1 (stereo not given) | 19 | . | 10 | 14 | 22 | 13 | .
c1ccc(-c2noc(-c3ccncc3)n2)nc1 | 7 | -6 | -70 | -76 | 11 | 0 | .
Nc1nc2n[nH]nc2c(=O)[nH]1 | -5 | . | 64* | -52 | 68* | -1 | 74*
CC(=Nc1ccc(C)cc1C)c1sc2ccccc2c1O | 53* | 4 | -203 | -173 | 33 | 12 | -40
